# Experimental data gathered from unrelated publications.
# Compare with care: the assays were run in different laboratories.
# SLCO1B3: Solute carrier organic anion transporter family member 1B3 (SLCO1B3, Homo sapiens, UniProt Q9NPD5)
SMILES,tested on,test,system,setting,measurement,value
CCCN(c1ccc(F)cc1)c1c(-c2ccccn2)nc2ccccn12,,metabolic stability,"rat, hepatocytes",,hepatocyte CLint,110 µL/min/10⁶ cells
O=C(O[C@H]1[C@@H]2C=CO[C@@H](O[C@@H]3O[C@H](CO)[C@@H](O)[C@H](O)[C@H]3O)[C@@H]2[C@@]2(CO)O[C@@H]12)c1ccc(O)cc1,SLCO1B3,"transporter uptake, substrate",HEK293,5 min,Km,502 µM
Clc1cccc(-c2c(-c3ccccn3)nc3n2CCC3)c1,,metabolic stability,"rat, hepatocytes",,hepatocyte CLint,51 µL/min/10⁶ cells
CN(C(=O)n1cnc(-c2ccc[n+]([O-])c2)c1)C1CCCCC1,SLCO1B3,"transporter uptake, inhibitor",HEK293,1 µg/mL,inhibition,11%
C[C@H]1C[C@H]2[C@@H]3CCC4=CC(=O)C=C[C@]4(C)[C@@]3(Cl)[C@@H](O)C[C@]2(C)[C@@]1(O)C(=O)CO,SLCO1B3,"transporter uptake, inhibitor",,,IC50,1.4 µM
COc1cc(OC)cc(-c2c(-c3ccccn3)nc3n2CCC3)c1,,metabolic stability,"rat, hepatocytes",,hepatocyte CLint,> 300 µL/min/10⁶ cells
OC[C@H]1O[C@@H](c2ccc(Cl)c(Cc3ccc(O[C@H]4CCOC4)cc3)c2)[C@H](O)[C@@H](O)[C@@H]1O,,,"human, urine","oral, 10 mg, single dose",renal clearance,24.5 mL/min
c1cnc2ccc(Nc3nc(NC4CC4)c4nc[nH]c4n3)cc2c1,,,"human, plasma","oral, 100 mg/m², patients",CL/F,35.1 L/h
COc1cc(C(=O)NC2CCN(C)CC2)c(F)cc1Nc1ncc(C(F)(F)F)c(Oc2cccc3c2C(=O)N(C)C3)n1,,,"human, plasma","oral, 25 mg, multiple doses, once daily, patients",CL/F,8.34 L/h
Cc1ccc(C(=O)N(CCCN)[C@@H](c2oc3cc(Cl)ccc3c(=O)c2Cc2ccccc2)C(C)C)cc1,,,"human, plasma","intravenous, 2 mg/m², single dose, patients, infusion",clearance,26.6 mL/min
Cn1cnc(-c2nc3ccccn3c2Nc2ccc(F)cc2)c1,,metabolic stability,"rat, hepatocytes",,hepatocyte CLint,14 µL/min/10⁶ cells
CN(CCC(=O)O)C(=O)c1ccc2c(c1)CC[C@@H]1[C@@H]2CC[C@]2(C)C(c3cncc(F)c3)=CC[C@@H]12,SLCO1B3,"transporter uptake, inhibitor",,,IC50,41 µM
CCNCCCNC/C=C\CNCCCNCC,,,"human, plasma","intravenous, 150 mg, patients, infusion",clearance,5910 mL/min
